Screening results (PubChem)
Sampled rows, rich in hits. Any-hit rate of the full collection: about 4.6%.
Arbovirus inh = antivirals against arbovirus infection, primary screen, cell-based, full library, 10K replicate subset; arbovirus infection cell-based antiviral screen; inhibition, % at 10 µM; actives 0.37% (n = 200,000); AID 1251, 2008; in the data active = inhibition above about 30%
RAM inhibit = inhibitors of the yeast RAM network, primary screen, dse1pr::URA3 reporter, 5-FOA selection; S. cerevisiae dse1pr::URA3 reporter, 5-FOA growth OD615, 2 d; analog-sensitive cbk1-as2 kinase mutant strain; inhibition, % at 50 µM; AID 868, 2007; actives 1.8% (n = 190,000);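 active = inhibition above a set limit, 3 SD over mean compound inhibition, cut at about 8.4% in these data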;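 also: 0% = DMSO-only wells with no growth and 100% = 10 µM 1-NA-PP1 full growth; inhibition rescues growth on 5-FOA so higher OD means more RAM inhibition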
NCF1 inh = p47phox/p22phox peptide binding inhibitors, primary screen, biochemical, uHTS, NADPH oxidase regulatory subunit | Neutrophil cytosol factor 1 (Homo sapiens), P14598 | fluorescence polarization, 2 h | inhibition, % at 24.7 µM | actives 0.53% (n = 220,000);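 active = inhibition above about 30%, limit read from the data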;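 also: 0% = p47phox with labelled peptide and 100% = labelled peptide alone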
Target sequence (P14598 whole entry, looked up): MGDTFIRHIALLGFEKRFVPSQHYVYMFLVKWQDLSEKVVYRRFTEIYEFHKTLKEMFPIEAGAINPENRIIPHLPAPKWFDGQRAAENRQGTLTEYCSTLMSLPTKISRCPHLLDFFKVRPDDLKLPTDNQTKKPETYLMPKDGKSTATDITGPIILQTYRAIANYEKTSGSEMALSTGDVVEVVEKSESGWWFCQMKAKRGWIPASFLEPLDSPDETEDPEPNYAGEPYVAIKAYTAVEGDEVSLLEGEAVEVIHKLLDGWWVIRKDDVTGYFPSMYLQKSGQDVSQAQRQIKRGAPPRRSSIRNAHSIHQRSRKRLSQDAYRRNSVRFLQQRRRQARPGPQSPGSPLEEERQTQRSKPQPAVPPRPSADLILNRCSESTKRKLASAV
Hck Nef HTS = inhibitors of Nef-activated human Hck kinase, primary screen, biochemical, Z-Lyte FRET, 384-well, Hck-YEEI. Tyrosine-protein kinase HCK (Homo sapiens), P08631. Recombinant Hck-YEEI plus Nef, Z-Lyte FRET kinase assay. inhibition, % at 20 µM. actives 0.68% (n = 220,000). AID 463187, 2010;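 active = Hck-Nef kinase inhibition above about 50%, limit read from the data; inactive = inhibition below that limit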;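 also: 0% = DMSO with Hck plus Nef and 100% = Hck alone without Nef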
Calb biofilm kill = clotrimazole potentiators killing C. albicans biofilm, primary screen, 4-compound mixtures. C. albicans biofilm persisters + clotrimazole, fluorescence viability; primary screen in compound mixtures of four per well. inhibition, % at 7.6 µM. actives 0.02% (n = 120,000);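 active = inhibition above 30.3% in the primary screen of four-compound pools, then above 30% when the compound was retested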;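 also: compounds exposed to preformed 24 h biofilms for 48 h; 0% = untreated biofilm control and 100% = clotrimazole plus chlorhexidine kill blank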
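Test system: C. albicans CAF4-2 wild-type biofilms; buffer or medium: RPMI/MOPS medium, pH 7.0; schedule: 24 h biofilm formation, then 48 h compound exposure, 37 °C; detection: Alamar Blue fluorescence; measure: percent inhibition of biofilm viability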
WT yeast gro inh = growth inhibition of WT strain, primary screen, mitochondrial fusion inhibitor project, WT and mutant strains, chemical genetic | mitochondrial fusion phenotypic screen | inhibition, % at 10 µM | actives 2.1% (n = 190,000) | AID 1362, 2008; in the data active = inhibition above about 58%; tested in S. cerevisiae
* = called active by the depositor; nt = no result shown.

SMILES | Arbovirus inh | RAM inhibit | NCF1 inh | Hck Nef HTS | Calb biofilm kill | WT yeast gro inh
O=C(COc1ccc(Cl)cc1Cl)NCCCCc1ccccc1 | -4 | 1 | -9 | 0 | nt | 76*
O=C(c1cccs1)N1N=C(c2ccc(O)cc2)CC1c1ccccc1 (stereo not given) | -4 | 4 | -8 | 1 | 5 | 14
NS(=O)(=O)c1ccc(NNC(=O)c2ccccc2C(=O)O)cc1 | nt | nt | -6 | 6 | 7 | nt
O=C(Nc1cccc(Cl)c1)N(Cc1nc2ccccc2c(=O)[nH]1)C1CCCC1 | 3 | 2 | -1 | 3 | nt | 3
CCCCCc1nnc(NC(=O)C2COc3ccccc3O2)s1 (stereo not given) | 46* | 3 | -2 | 17 | 2 | 25
O=C(NC(=O)c1ccccc1)NC1(C(F)(F)F)OCCO1 | -2 | -1 | -6 | 0 | nt | -5
S=C(NCCNCc1ccccc1)NC1CCCCC1 | -22 | 2 | -11 | -35 | 19 | 62*
O=C1NCCCC1C(=O)N/N=C/c1cccc(O)c1 (stereo not given) | 9 | 0 | 1 | 2 | 11 | -22
C/C(=N\N=C(/N)SC1CC(=O)N(c2ccc(Br)cc2)C1=O)c1cccs1 (stereo not given) | -18 | 4 | -26 | -1 | nt | 65*
CN(C)c1nc(Nc2ccccc2)nc(Oc2ccc(=O)[nH]n2)n1 | -4 | 2 | -2 | -1 | nt | -13
COc1ccc([C@H]2[C@H](C(=O)OC(C)(C)C)N3N=Cc4ccccc4C3C23C(=O)c2ccccc2C3=O)c(OC)c1 (stereo not given in full) | -12 | 9.3* | -38 | 2 | 14 | 0
CCC1(c2ccccc2)NC(=S)N(c2ccc(C)cc2)N1 (stereo not given) | -23 | 0 | -11 | 24 | 23 | 62*
Cc1c(OCC(=O)OC(C)(C)C)ccc2c3c(c(=O)oc12)CCC3 | 9 | 4 | -6 | 0 | nt | 7
CS(=O)(=O)c1sc2nc(-c3cccs3)cc(-c3ccccc3)c2c1N | 24 | 11* | -81 | 0 | nt | -25
Fc1ccc(CNC(=S)NC2CCCCCC2)cc1 | 4 | 1 | -1 | 12 | -6 | 71*
Cc1ccccc1-c1ccc(=O)n(CC(=O)Nc2ccc(-n3cnnn3)cc2)n1 | nt | nt | 3 | 24 | 13 | nt
C=CCNC(=S)N(Cc1ccccc1)Cc1ccccc1 | 12 | 0 | 2 | 2 | 1 | 66
CCCN1CCN(c2ncnc3scc(C4COc5ccccc5O4)c23)CC1 (stereo not given) | 1 | 2 | -8 | 9 | 6 | 58*
COCCNC(=O)C12CC3CC(C1)CC(c1ccccc1)(C3)C2 | 3 | 1 | -3 | -29 | 20 | 6
COc1ccccc1-c1cc(C(F)(F)F)nc(NCc2cccs2)n1 | 0 | 10* | 0 | 4 | 3 | 65*
CC1CCCN(C(=S)Nc2ccc(Nc3ccccc3)cc2)C1 (stereo not given) | -8 | 9.3* | 2 | 11 | 18 | 35
CN(C)/C=C(\C#N)C(=O)c1cccc(Oc2ccc(Br)cc2)c1 | 18 | 0 | -20 | -3 | nt | -10
Cc1ccc(NC(=O)CCC(=O)NNC(=O)Cc2ccccc2)cc1C | -2 | 5 | -14 | 0 | nt | -24
O=[N+]([O-])C1=CC=C2C(=NC3(CCCCC3)N2O)C1=NC1CCCCC1 | 0 | 3 | 48* | 1 | nt | 32
CCOC(=O)n1cc(-c2cnc(CNC(=O)C(C)(c3ccccc3)c3ccccc3)o2)c2ccccc21 | 4 | 2 | -20 | -2 | 16 | 9
SMILES | Arbovirus inh | RAM inhibit | NCF1 inh | Hck Nef HTS | Calb biofilm kill | WT yeast gro inh
N#Cc1cc2c(=O)n3ccccc3nc2n(-c2ccc(Cl)cc2)c1=O | 7 | 3 | -7 | 173* | 11 | -11
Cc1ccc2nc(NC(=O)CSc3nncc(=O)n3N)sc2c1 | -6 | 3 | -19 | 7 | 9 | 13
Clc1ccc(CNCc2cccs2)cc1Cl | 0 | 1 | 2 | 3 | 13 | -16
S=c1nc[nH]c2c1sc1nc(N3CCOCC3)c3c(c12)CCCC3 | 16 | 5 | -14 | 7 | 21 | 48
CC(=O)C(N=Nc1ccccc1)(Sc1nnc(-c2ccccc2)n1-c1ccccc1)C(=O)Nc1ccccc1 (stereo not given) | -8 | 2 | 2 | -1 | nt | 28
COc1cc(NC(=O)COC(=O)/C=C/c2ccccc2Cl)cc(OC)c1 | -1 | 10* | -10 | -2 | 10 | 1
COc1ccccc1CNc1nc(S(=O)(=O)c2ccccc2)c(Cl)s1 | -3 | 9.8* | -46 | 1 | 23 | 40
O=C(O)CN(c1ccc2c(c1)OCCO2)S(=O)(=O)c1ccccc1 | 0 | 0 | -13 | -1 | nt | -18
COc1ccccc1N1CCN(C2CCN(C(=O)c3cccc(F)c3)CC2)CC1 | -1 | 1 | 0 | -3 | 12 | -7
Cc1ccnc(NS(=O)(=O)c2ccc(NC(=O)C3C4C=CC(C4)C3C(=O)O)cc2)n1 (stereo not given) | -4 | 1 | 1 | 1 | 3 | 9
COc1ccc(CCNC(=S)Nc2ccc(C)cc2C)cc1 | 0 | 0 | -6 | 2 | 15 | 69*
Cc1cc(C)nc(SCCC(=O)Nc2ccc(F)cc2)n1 | 11 | 0 | 1 | -2 | 12 | -7
CCc1cc2c(SCC(=O)C(C#N)=C3N(C)c4ccccc4N3C)ncnc2s1 | 10 | 9.0* | -9 | 2 | nt | 17
c1ccc2c(c1)ncn2CCCCOc1ccc2c(c1)CCC2 | -32 | 1 | -11 | 3 | nt | 69*
O=C(c1cccc([N+](=O)[O-])c1)n1nc(-c2ccccc2)nc1NCc1ccccc1 | -2 | 9.7* | -4 | 2 | 17 | 12
CCNc1nc(NC(C)C)nc(N(C#N)CCOc2ccc(Cl)cc2Cl)n1 | -38 | 2 | -9 | -1 | nt | 80*
O=C(NCCOc1ccc(Cl)cc1)c1ccc2ccccc2n1 | 6 | 1 | -7 | 11 | -5 | 62*
CCn1c(=O)[nH]c(=O)c2c(N)c(C(=O)c3ccccc3OC)sc21 | 19 | 1 | -8 | 1 | 9 | -11
O=C(NCc1ccccn1)C(=O)Nc1nc(C23CC4CC(CC(C4)C2)C3)cs1 | -33 | -1 | 1 | 16 | 16 | 71*
COC(=O)CC1Oc2ccccc2N(Cc2ccccc2)C1=O (stereo not given) | 1 | 1 | -11 | 2 | nt | 26
CC(C)(C)c1ccc(-c2n[nH]c(=S)n2C2CCCC2)cc1 | 7 | 1 | -16 | -2 | nt | 72*
COc1ccc(CCNC(=S)Nc2cc(C)ccc2C)cc1 | 8 | 0 | -1 | 0 | nt | 63*
Cc1ccc(C)c(Nc2ncnc3nc[nH]c23)c1 | 6 | 2 | -11 | 2 | nt | 9
C=CCSc1nnc(NC(=O)CSc2nc3ccccc3o2)s1 | 36* | 2 | -16 | 9 | nt | -3
C=CCN(CC=C)C(=S)NC(=O)c1ccc(C)c(Br)c1 | -21 | 1 | -17 | 2 | 17 | 51
Nc1nc2n(n1)C(c1ccco1)CC(c1ccccc1)N2 (stereo not given) | 6 | -1 | 46* | 7 | nt | 0
